Here are results for 4 molecules from ChEMBL document CHEMBL2202988, “D-amino acid based protein arginine deiminase inhibitors: Synthesis, pharmacokinetics, and in cellulo efficacy” (ACS Med Chem Lett, 2012).

Structures are written as SMILES. Calls of active or inactive are those of the source. The rule behind the calls is not given here. Where only a bound is given, the exact number is not on record here.

Data set [1] relates to Mus musculus. The experiment in a line: Toxicity in C57BL/6J mouse assessed as change in body weight at 5 to 150 mg/kg, po after 1 to 96 hrs. It counts as organism-based. On the set-up: route oral. The settings on record: in vivo. A digest of the protocol: (§1)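 Oral dosing of mice (n = 10) at varying doses up to 150 mg/kg; percent change in body weight followed to 96 h, significance at P <0.05.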

Data set [2] deals with MDA-MB-231. The experiment in a line: Antiproliferative activity against human MDA-MB-231 cells assessed as Ki-67 level at 100 to 400 uM. The class given is functional, cell-based. A digest of the protocol: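 MDA-MB-231 triple-negative breast cancer cells (PAD1-overexpressing) exposed to inhibitor at 100, 200 and 400 μM; Ki-67 level taken as the proliferation read-out; tunicamycin at increasing amounts served as positive control for cell-cycle arrest.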

A short description of data set [3]: Drug level in C57Bl/6 mouse serum at 2.5 mg/kg, iv after 4 hrs by LC-MS/MS analysis. The class given is ADME, organism-based. On the set-up: dose 2.5 mg/kg, route intravenous. The settings on record: read-out: Drug uptake. A digest of the protocol: (§2)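 Mice dosed by iv (2.5 or 10 mg/kg) or ip (10 mg/kg) injection; serum/plasma drug levels measured over time up to 4 h, plotted as mean levels.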

The test system of data set [4] is Mus musculus. The experiment in a line: Toxicity in po dosed C57BL/6J mouse. It counts as organism-based. The settings on record: in vivo. Put shortly: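 Mice (n = 10 per group) were dosed per os at varying doses up to 150 mg/kg. Percent change in total body weight was tracked to 96 h, along with observable signs of toxicity. MTD was taken as the highest dose causing no weight loss or significant toxicity signs. Weight change was tested for significance (P < 0.05).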

The subject of data set [5] is MDA-MB-231. The experiment in a line: Cytotoxicity against human MDA-MB-231 cells assessed as decrease in cell number at 400 uM after 96 hrs by trypan blue assay. The class given is functional, cell-based. Put shortly: (§3)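 MDA-MB-231 breast cancer cells (PAD1-overexpressing) exposed to inhibitor at 100, 200 and 400 μM; percent viability and cell number read 96 h after addition.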

For data set [6], the system named is MDA-MB-231. The experiment in a line: Cytotoxicity against human MDA-MB-231 cells assessed as decrease in cell viability at 200 to 400 uM after 96 hrs by trypan blue assay. It counts as functional, cell-based. A digest of the protocol: as §3
The nature of data set [7]: Drug level in C57Bl/6 mouse serum at 2.5 mg/kg, iv after 2 hrs by LC-MS/MS analysis. The settings on record: read-out: Drug uptake. It counts as ADME, organism-based. Details: dose 2.5 mg/kg, route intravenous. A digest of the protocol: as §2
Data set [8] relates to MDA-MB-231. The experiment in a line: Induction of apoptosis in human MDA-MB-231 cells assessed as increase in caspase-3 activity. The class given is functional, cell-based. A digest of the protocol:
(§4)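 MDA-MB-231 cells given inhibitor at 100, 200 and 400 μM; caspase 3 activity measured 96 h after administration.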

In another data set the test system is Liver. The experiment in a line: Half life in mouse liver microsomes. It counts as ADME, Microsome. A digest of the protocol: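 Stability assessed by incubation with murine hepatic microsomes; half-life derived from compound remaining over time.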
Data set [9] is described as follows: Drug level in C57Bl/6 mouse serum at 10 mg/kg, ip after 4 hrs by LC-MS/MS analysis. The class given is ADME, organism-based. The settings on record: read-out: Drug uptake. Details: dose 10 mg/kg, route intraperitoneal. A digest of the protocol: as §2
Data set [10] relates to MDA-MB-231. Description: Antiproliferative activity against human MDA-MB-231 cells assessed as decrease in Ki-67 level. It counts as functional, cell-based. A digest of the protocol: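 MDA-MB-231 triple-negative breast cancer cells (PAD1-overexpressing) treated at 100, 200 and 400 μM. Ki-67 levels assessed 96 h after administration. Tunicamycin served as the positive control for cell cycle arrest.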

For data set [11], the system named is Mus musculus. Description: Toxicity in C57BL/6J mouse assessed as heavy breathing at 150 mg/kg, po after 1 to 4 hrs. Details: dose 150 mg/kg, route oral. It counts as organism-based. The settings on record: in vivo. A digest of the protocol: (§5)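 Mice dosed per os at graded levels up to 150 mg/kg; observable physiological signs (shaking, anxiety, hunching, heavy breathing, stool changes, diarrhea) recorded after treatment, with monitoring over the following days.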

Data set [12] relates to Mus musculus. The experiment in a line: Toxicity in C57BL/6J mouse assessed as hunching at 150 mg/kg, po after 1 to 4 hrs. The settings on record: in vivo. Details: dose 150 mg/kg, route oral. It counts as organism-based. A digest of the protocol:
as §5

Data set [13] has as its system Mus musculus. The experiment in a line: Toxicity in C57BL/6J mouse assessed as body shaking at 150 mg/kg, po after 1 to 4 hrs. The class given is organism-based. The settings on record: in vivo. On the set-up: dose 150 mg/kg, route oral. Put shortly:
as §5

For data set [14], the system named is Mus musculus. The experiment in a line: Drug metabolism in C57Bl/6 mouse at 10 mg/kg, iv measured within 2 hrs by LC-MS/MS analysis. It counts as ADME, organism-based. The settings on record: in vivo. On the set-up: dose 10 mg/kg, route intravenous. Put shortly: as §2
In data set [15] the test system is Mus musculus. The experiment in a line: Toxicity in C57BL/6J mouse assessed as bloody stools at 150 mg/kg, po. The settings on record: in vivo. It counts as organism-based. On the set-up: dose 150 mg/kg, route oral. A digest of the protocol:
as §5

The subject of data set [16] is Mus musculus. Description: Toxicity in C57BL/6J mouse assessed as occurrence of diarrhea at 150 mg/kg, po after 2 to 3 days. It counts as organism-based. On the set-up: dose 150 mg/kg, route oral. The settings on record: in vivo. Put shortly:
as §5

Data set [17] has as its system Mus musculus. Description: Drug metabolism in C57Bl/6 mouse at 10 mg/kg, ip measured within 4 hrs by LC-MS/MS analysis. It counts as ADME, organism-based. On the set-up: dose 10 mg/kg, route intraperitoneal. The settings on record: in vivo. A digest of the protocol: as §2
Data set [18] relates to Mus musculus. The experiment in a line: Toxicity in C57BL/6J mouse assessed as loss in body weight at 100 to 150 mg/kg, po after 96 hrs. It counts as organism-based. Details: dose 100-150 mg/kg, route oral. The settings on record: in vivo. A digest of the protocol:
as §1

Data set [19] deals with Mus musculus. The experiment in a line: Toxicity in C57BL/6J mouse assessed as anxiety at 150 mg/kg, po after 1 to 4 hrs. On the set-up: dose 150 mg/kg, route oral. The settings on record: in vivo. It counts as organism-based. A digest of the protocol: as §5
Data set [20] deals with MDA-MB-231. Description: Induction of apoptosis in human MDA-MB-231 cells assessed as caspase-3 activity at 100 to 400 uM. It counts as functional, cell-based. Put shortly: as §4
Data set [21] has as its system MDA-MB-231. The experiment in a line: Cytotoxicity against human MDA-MB-231 cells assessed as cell viability at 400 uM after 96 hrs by trypan blue assay. The class given is functional, cell-based. Put shortly:
as §3

Regarding `N=C(CCl)NCCC[C@@H](NC(=O)c1ccccc1)C(N)=O`, the Activity entry in the data set on Mus musculus [1] is “Non-toxic”; with MDA-MB-231 [8] it was “Dose-dependent effect”. Further, in the data set with MDA-MB-231 [2], the outcome was inactive. The concentration at 4 h in data set [3] and in data set [9] was 10 nM throughout. Moreover, the MTD with Mus musculus [4] was greater than 150 mg/kg. Also, the result in the data set on MDA-MB-231 [5] and in the data set on MDA-MB-231 [6] was Active. Also, the concentration at 2 h in data set [7] is 21 nM. Moreover, the t1/2 in the data set with Liver was 33 min.

As to `CC(=O)N[C@H]1[C@@H](O[C@@H]2O[C@H](CC(O)[C@H]3O[C@@H](n4ccc(=O)[nH]c4=O)[C@H](O)[C@@H]3O)[C@H](O)[C@H](O)[C@H]2NC(=O)/C=C/CC(C)C)O[C@H](CO)[C@@H](N)[C@@H]1O` (some centres not stated), the result with MDA-MB-231 [10] was Active.

On to `N=C(CCl)NCCC[C@H](NC(=O)c1ccccc1)C(N)=O`, for which the Activity entry in the data set with Mus musculus [11] was “Toxic”; in the data set on Mus musculus [12] it was “Toxic”; in the data set with Mus musculus [13] it was “Toxic”; in the data set on Mus musculus [15], “Toxic”; in the data set with Mus musculus [16], “Toxic”; in the data set on MDA-MB-231 [8] it was “Dose-dependent effect”. In addition, the Activity result in the data set on Mus musculus [18] and with Mus musculus [19] was “Toxic” throughout. Further, the result in the data set with MDA-MB-231 [2] was inactive. The same molecule registered an MTD in the data set on Mus musculus [4] of 75 mg/kg. In addition, the Drug metabolism result with Mus musculus [14] and in the data set on Mus musculus [17] was “Active” throughout. The result in the data set with MDA-MB-231 [5] and with MDA-MB-231 [6] was Active. For the same molecule, the t1/2 in the data set on Liver is given as 37 min.

Consider `N=C(CF)NCCC[C@@H](NC(=O)c1ccccc1C(=O)O)C(N)=O`, for which, in the data set with Mus musculus [1], the Activity entry is given as “Non-toxic”. Besides, the outcome with MDA-MB-231 [2], with MDA-MB-231 [5], with MDA-MB-231 [20] and in the data set on MDA-MB-231 [21] was inactive. The MTD in the data set with Mus musculus [4] is greater than 150 mg/kg.
